In brackets after ≈: the same amount, converted by molar mass.
Columns and labels:
Staphylococcus aureus [1] = assay: Antibacterial activity against Staphylococcus aureus ATCC 29213 assessed as complete reduction in bacterial cell growth by CLSI protocol based broth liquid microdilution method; assay type: functional
Procedure, shortened: (§1)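 Broth liquid microdilution per CLSI guidelines; isolates identified on an automated MicroScan system before testing. MIC taken as lowest concentration giving total inhibition of bacterial growth, reported in μg/mL. S. aureus ATCC29213 run as the control strain.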

Enterococcus faecium [2] = assay: Antibacterial activity against vancomycin-resistant Enterococcus faecium assessed as complete reduction in bacterial cell growth by CLSI protocol based broth liquid microdilution method; assay type: functional; procedure, shortened: as §1
Staphylococcus aureus [3] = assay: Antibacterial activity against methicillin-sensitive Staphylococcus aureus assessed as complete reduction in bacterial cell growth by CLSI protocol based broth liquid microdilution method; assay type: functional; procedure, shortened: as §1
Staphylococcus aureus [4] = assay: Antibacterial activity against methicillin-resistant Staphylococcus aureus assessed as complete reduction in bacterial cell growth by CLSI protocol based broth liquid microdilution method; assay type: functional; procedure, shortened: as §1
Enterococcus faecalis [5] = assay: Antibacterial activity against linezolid-resistant Enterococcus faecalis assessed as complete reduction in bacterial cell growth by CLSI protocol based broth liquid microdilution method; assay type: functional; procedure, shortened: as §1
MAO-A = molecular target: T1, MAO-A (Homo sapiens, UniProt P21397); assay: Inhibition of recombinant human MAO-A (active motif 31502) at 30 uM using luciferin as substrate incubated for 15 mins followed by substrate addition and measured after 60 mins by luminescence based method relative to control; details: probe luciferin
T1 sequence (P21397 whole entry): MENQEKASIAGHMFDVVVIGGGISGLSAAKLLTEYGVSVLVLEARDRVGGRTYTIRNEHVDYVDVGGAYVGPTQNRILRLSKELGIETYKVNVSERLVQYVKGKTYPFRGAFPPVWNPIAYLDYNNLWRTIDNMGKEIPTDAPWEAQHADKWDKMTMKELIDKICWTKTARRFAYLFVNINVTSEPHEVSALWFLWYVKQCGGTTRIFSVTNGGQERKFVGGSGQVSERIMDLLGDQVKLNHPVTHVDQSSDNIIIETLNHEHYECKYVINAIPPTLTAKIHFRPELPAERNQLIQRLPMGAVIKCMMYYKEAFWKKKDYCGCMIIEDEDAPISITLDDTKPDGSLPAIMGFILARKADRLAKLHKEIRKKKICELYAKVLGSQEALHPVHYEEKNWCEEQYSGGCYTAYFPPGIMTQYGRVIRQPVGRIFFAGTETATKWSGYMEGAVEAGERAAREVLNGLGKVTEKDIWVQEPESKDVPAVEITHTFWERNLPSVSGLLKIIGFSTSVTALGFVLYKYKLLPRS
Procedure, shortened: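 Recombinant human MAO-A was measured with the MAO-Glo kit, modified. Compounds were in DMSO (1% DMSO final) and preincubated with enzyme 15 min at room temperature. Luciferin-derivative substrate was then added and the reaction run 60 min at room temperature. Luciferase detection reagent was added for 20 min and luminescence read. Buffer without enzyme served as the 100% inhibition control; DMSO alone as the no-inhibition control. Percent inhibition = (Max − signal)/(Max − Min)×100.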

Staphylococcus aureus [6] = assay: Antibacterial activity against clinical isolates of methicillin-sensitive Staphylococcus aureus assessed as reduction in bacterial cell growth by CLSI protocol based broth microdilution method; assay type: functional; procedure, shortened: as §1
Enterococcus faecalis [7] = assay: Antibacterial activity against clinical isolates of linezolid-resistant Enterococcus faecalis assessed as complete reduction in bacterial cell growth by CLSI protocol based broth liquid microdilution method; assay type: functional; procedure, shortened: as §1
Enterococcus faecium [8] = assay: Antibacterial activity against clinical isolates of vancomycin-resistant Enterococcus faecium assessed as complete reduction in bacterial cell growth by CLSI protocol based broth liquid microdilution method; assay type: functional; procedure, shortened: as §1
[9] = Stability in human liver microsomes assessed as half life at 1.5 uM preincubated for 5 mins with NADPH and measured after 45 mins by LC/MS analysis; assay type: ADME, Microsome; details: microsomes, 0.75 h, 1.5 µM
Procedure, shortened: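 Compound solution at 1.5 µM with 0.75 mg/mL microsomes (before NADPH addition) was preincubated 5 min at 37 °C. Reactions were started with NADPH (6 mM stock). Samples were quenched with acetonitrile containing internal standard at 0, 5, 15, 30 and 45 min, then centrifuged, and the supernatant was diluted with water for LC/MS. Runs were in duplicate. T1/2 = ln2/k from the log-linear slope, and CLint was derived from T1/2.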

HepG2 = assay: Cytotoxicity against human HepG2 cells assessed as reduction in cell viability incubated for 48 hrs by MTT assay; assay type: cell-based; details: HepG2, 48 h
Procedure, shortened: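 HepG2 cells were grown in RPMI1640 with 10% FBS and plated at about 4×10^4 cells/well in MEM. After 24 h at 37 °C in 5% CO2, compounds were added at the indicated final concentrations for 48 h. MTT was added (0.5 mg/mL final) for 4 h at 37 °C and the formazan dissolved in DMSO. Absorbance was read at 492 nm (630 nm reference). Each compound was tested three times; IC50 given as mean ± SD.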

SMILES | MIC (Staphylococcus aureus [1]) | MIC (Enterococcus faecium [2]) | MIC (Staphylococcus aureus [3]) | MIC (Staphylococcus aureus [4]) | MIC (Enterococcus faecalis [5]) | inhibition at 1 h, 30 µM (MAO-A) | MIC (Staphylococcus aureus [6]) | MIC (Enterococcus faecalis [7]) | MIC (Enterococcus faecium [8]) | Stability [9] | IC50 (HepG2)
CC(=O)NC[C@H]1CN(c2ccc(-c3ccc(/C=N/N4CCOCC4)c(O)c3)c(F)c2)C(=O)O1 | 0.25 µg/mL (≈ 0.548 µM) | 0.25 µg/mL (≈ 0.548 µM) | 0.25 µg/mL (≈ 0.548 µM) | 0.25 µg/mL (≈ 0.548 µM) | 0.25 µg/mL (≈ 0.548 µM) |  |  |  |  |  | 
CC(=O)NC[C@H]1CN(c2ccc(-c3ccc(/C=N/N4CCNCC4)c(F)c3)c(F)c2)C(=O)O1 | 0.5 µg/mL (≈ 1.09 µM) | 0.5 µg/mL (≈ 1.09 µM) | 0.5 µg/mL (≈ 1.09 µM) | 0.5 µg/mL (≈ 1.09 µM) | 0.5 µg/mL (≈ 1.09 µM) |  |  |  |  |  | 
CCC(=O)N1CCN(/N=C/c2ccc(-c3ccc(N4C[C@H](CNC(C)=O)OC4=O)cc3F)cn2)CC1 | 1 µg/mL (≈ 2.01 µM) | 0.5 µg/mL (≈ 1.01 µM) | 1 µg/mL (≈ 2.01 µM) | 1 µg/mL (≈ 2.01 µM) | 1 µg/mL (≈ 2.01 µM) |  |  |  |  |  | 
CC(=O)NC[C@H]1CN(c2ccc(-c3ccc(/C=N/N4CCN(C)CC4)cn3)c(F)c2)C(=O)O1 | 2 µg/mL (≈ 4.4 µM) | 2 µg/mL (≈ 4.4 µM) | 2 µg/mL (≈ 4.4 µM) | 1 µg/mL (≈ 2.2 µM) | 2 µg/mL (≈ 4.4 µM) |  |  |  |  |  | 
CC(=O)NC[C@H]1CN(c2ccc(-c3ccc(/C=N/N4CCSCC4)c(C)c3)c(F)c2)C(=O)O1 | 2 µg/mL (≈ 4.25 µM) | 1 µg/mL (≈ 2.13 µM) | 1 µg/mL (≈ 2.13 µM) | 1 µg/mL (≈ 2.13 µM) | 2 µg/mL (≈ 4.25 µM) |  |  |  |  |  | 
CC(=O)NC[C@H]1CN(c2ccc(-c3ccc(/C=N/N4CCN(C(=O)c5ccccc5)CC4)nc3)c(F)c2)C(=O)O1 | 1 µg/mL (≈ 1.84 µM) | 1 µg/mL (≈ 1.84 µM) | 2 µg/mL (≈ 3.67 µM) | 1 µg/mL (≈ 1.84 µM) | 2 µg/mL (≈ 3.67 µM) |  |  |  |  |  | 
CC(=O)NC[C@H]1CN(c2ccc(-c3ccc(/C=N/N4CCNCC4)cn3)c(F)c2)C(=O)O1 | 2 µg/mL (≈ 4.54 µM) | 2 µg/mL (≈ 4.54 µM) | 2 µg/mL (≈ 4.54 µM) | 2 µg/mL (≈ 4.54 µM) | 2 µg/mL (≈ 4.54 µM) |  |  |  |  |  | 
CC(=O)NC[C@H]1CN(c2ccc(-c3ccc(/C=N/N4CCOCC4)c(F)c3)c(F)c2)C(=O)O1 | 0.25 µg/mL (≈ 0.545 µM) | 0.25 µg/mL (≈ 0.545 µM) | 0.25 µg/mL (≈ 0.545 µM) | 0.25 µg/mL (≈ 0.545 µM) | 0.25 µg/mL (≈ 0.545 µM) | 80% |  |  |  |  | 
CC(=O)NC[C@H]1CN(c2ccc(-c3ccc(/C=N/N4CCNCC4)c(C)c3)c(F)c2)C(=O)O1 | 0.5 µg/mL (≈ 1.1 µM) | 0.5 µg/mL (≈ 1.1 µM) | 0.5 µg/mL (≈ 1.1 µM) | 0.5 µg/mL (≈ 1.1 µM) | 0.5 µg/mL (≈ 1.1 µM) |  |  |  |  |  | 
CC(=O)NC[C@H]1CN(c2ccc(-c3ccc(/C=N/N4CCS(=O)(=O)CC4)c(O)c3)c(F)c2)C(=O)O1 | 0.125 µg/mL (≈ 0.248 µM) | 0.25 µg/mL (≈ 0.496 µM) | 0.25 µg/mL (≈ 0.496 µM) | 0.25 µg/mL (≈ 0.496 µM) | 0.25 µg/mL (≈ 0.496 µM) | 67% | 1 to 2 µg/mL (≈ 1.98 to 3.96 µM) | 1 to 2 µg/mL (≈ 1.98 to 3.96 µM) | 1 to 2 µg/mL (≈ 1.98 to 3.96 µM) |  | 
CC(=O)NC[C@H]1CN(c2ccc(-c3ccc(/C=N/N4CC[S+]([O-])CC4)nc3)c(F)c2)C(=O)O1 | 0.25 µg/mL (≈ 0.528 µM) | 0.5 µg/mL (≈ 1.06 µM) | 0.5 µg/mL (≈ 1.06 µM) | 0.25 µg/mL (≈ 0.528 µM) | 0.5 µg/mL (≈ 1.06 µM) |  |  |  |  |  | 
CC(=O)NC[C@H]1CN(c2ccc(-c3ccc(/C=N/N4CCN(C)CC4)c(C(F)(F)F)c3)c(F)c2)C(=O)O1 | 2 µg/mL (≈ 3.83 µM) | 2 µg/mL (≈ 3.83 µM) | 2 µg/mL (≈ 3.83 µM) | 2 µg/mL (≈ 3.83 µM) | 2 µg/mL (≈ 3.83 µM) |  |  |  |  |  | 
COC(=O)N1CCN(/N=C/c2ccc(-c3ccc(N4C[C@H](CNC(C)=O)OC4=O)cc3F)cn2)CC1 | 1 µg/mL (≈ 2.01 µM) | 0.5 µg/mL (≈ 1 µM) | 2 µg/mL (≈ 4.01 µM) | 1 µg/mL (≈ 2.01 µM) | 1 µg/mL (≈ 2.01 µM) |  |  |  |  |  | 
CC(=O)NC[C@H]1CN(c2ccc(N3CCOCC3)c(F)c2)C(=O)O1 [LINEZOLID] | 1 µg/mL (≈ 2.96 µM) | 2 µg/mL (≈ 5.93 µM) | 1 µg/mL (≈ 2.96 µM) | 1 µg/mL (≈ 2.96 µM) | > 16 µg/mL |  | 1 to 4 µg/mL (≈ 2.96 to 11.9 µM) | > 16 µg/mL | 1 to 4 µg/mL (≈ 2.96 to 11.9 µM) | Stable | > 25 µM

From ChEMBL document CHEMBL4312003, “Optimization of biaryloxazolidinone as promising antibacterial agents against antibiotic-susceptible and antibiotic-resistant gram-positive bacteria” (Eur J Med Chem, 2020)
